Experimental data from ChEMBL document CHEMBL3525897, “Metabolism and quantification of [(18)F]DPA-714, a new TSPO positron emission tomography radioligand” (Drug Metab Dispos, 2013).

What was measured:
[1] = Retention time in baboon plasma treated with [18F]DPA-714 by radio-HPLC analysis; format: ADME, cell-free; conditions: papio anubis
Procedure, shortened: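 Isoflurane-anaesthetized baboons, 6 PET experiments. Arterial femoral plasma sampled 0-120 min and centrifuged at 4°C, then deproteinated with acetonitrile; pellet radioactivity counted and treated as metabolite. Supernatant run on radio-HPLC (C18 preparative, 0.1% TFA water/acetonitrile 20-80% over 10 min, 5 mL/min). Counts decay-corrected to injection. Parent fraction as % total; data fitted to two exponentials; mean ± sd.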

[2] = Retention time of the compound by LC-MS analysis; format: physicochemical
Procedure, shortened: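 Separation of DPA-714 and its metabolites by LC-MS on reverse-phase Atlantis C18 column (2.1x150 mm) with electrospray ionization.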

Liver microsome = assay: Drug level in Sprague-Dawley rat liver microsomes treated with DPA-714 after 15 to 60 mins by LC-MS/MS analysis

SMILES | Retention_time [1] [min] | Retention_time [2] [min] | Drug metabolism (Liver microsome)
CCNC(=O)Cc1c(-c2ccc(OCCF)cc2)nn2c(C)cc(C)nc12 |  | 16.1 | metabolite_detected
CCNC(=O)Cc1c(-c2ccc(OCCF)cc2)nn2c(C)cc(CO)nc12 |  | 13.88 | metabolite_detected
CCN(CC)C(=O)Cc1c(-c2ccc(OCCF)cc2)nn2c(C)c(O)c(C)nc12 |  | 16.43 | metabolite_detected

Continued, values first:

Retention_time [1] [min] | Retention_time [2] [min] | Drug metabolism (Liver microsome) | SMILES
8.583 |  |  | CCNC(=O)Cc1c(-c2ccc(OCC[18F])cc2)nn2c(C)cc(C)nc12
 | 16.87 | metabolite_detected | CCN(CC)C(=O)Cc1c(-c2ccc(OCCF)cc2)nn2c(C)cc(CO)nc12
